# CHO parental Ca – ATP-evoked calcium signal inhibitors, parental CHO, primary screen, counter-screen for OX1R antagonist project, cell-based, fluorescence, Fluo-8 calcium dye; AID 463079, 2010; parental CHO-K1, ATP-induced calcium, Fluo-8 fluorescence; inhibition, % at 5.6 µM; 330,000 compounds, 0.63% hits;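 active = inhibition above that plate's mean sample inhibition plus 3 SD, cut at about 26% in these data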;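 also: 0% = ATP-challenged DMSO wells and 100% = DMSO wells without ATP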
#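 test system = CHO parental line | reagent = ATP stimulus | measured by = intracellular calcium via Fluo-8 no-wash fluorescent dye | control set = ATP and no-ATP DMSO wells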
# OX1R antag-1 – OX1R (HCRTR1) antagonists, primary screen, fluorescence, CHO/OX1R cells, Fluo-8 calcium, orexin A; Fluo-8 calcium fluorescence; Orexin/Hypocretin receptor type 1 (Homo sapiens), O43613; inhibition, % at 5 µM; 330,000 compounds, 0.43% hits; AID 434989, 2010;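 active = inhibition above its plate's threshold, mean inhibition of all tested compounds on the plate plus 3 SD, cut at about 37% in these data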;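 also: 0% = orexin A challenge wells and 100% = SB-334867-A antagonist wells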
# Target sequence (O43613 whole entry, looked up): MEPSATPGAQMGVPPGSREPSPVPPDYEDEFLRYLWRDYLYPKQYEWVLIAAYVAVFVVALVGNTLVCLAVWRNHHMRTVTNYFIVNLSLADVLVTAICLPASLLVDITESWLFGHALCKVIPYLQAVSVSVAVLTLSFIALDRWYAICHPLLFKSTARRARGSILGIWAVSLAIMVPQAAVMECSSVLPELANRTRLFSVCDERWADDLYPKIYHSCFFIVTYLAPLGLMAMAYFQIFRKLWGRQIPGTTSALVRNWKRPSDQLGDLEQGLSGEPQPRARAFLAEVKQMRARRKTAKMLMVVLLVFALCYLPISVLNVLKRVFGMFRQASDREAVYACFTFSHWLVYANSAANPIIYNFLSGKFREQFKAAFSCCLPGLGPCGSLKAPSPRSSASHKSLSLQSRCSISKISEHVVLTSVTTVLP
# GalR3 antagonist – GalR3 antagonists in HEK293 cells, primary screen, cell-based, fluorescence readout; Galanin receptor type 3 (Homo sapiens), O60755; HEK293 GalR3-CNG cAMP membrane potential fluorescence; galR3 body fused to GalR1 C-terminus; inhibition, % at 3 µM; 360,000 compounds, 0.44% hits; AID 651719, 2012;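 active = inhibition above the screen-wide average plus 3 SD, cut at about 13% in these data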;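 also: forskolin and galanin both at EC90 stimulate the cells; cAMP rise reported by CNG channel membrane potential dye signal; 0% = forskolin plus galanin with DMSO and 100% = forskolin alone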
# Target sequence (O60755 1-299 limits assumed): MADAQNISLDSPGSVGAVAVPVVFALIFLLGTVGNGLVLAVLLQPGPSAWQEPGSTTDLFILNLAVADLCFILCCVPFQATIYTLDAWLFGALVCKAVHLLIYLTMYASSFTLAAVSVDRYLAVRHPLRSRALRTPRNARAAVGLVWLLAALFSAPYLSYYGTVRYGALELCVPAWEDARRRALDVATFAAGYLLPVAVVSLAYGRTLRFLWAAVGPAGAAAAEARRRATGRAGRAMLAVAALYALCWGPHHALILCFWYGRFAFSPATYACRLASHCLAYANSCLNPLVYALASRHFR
# TAAR1 antag – human TAAR1 antagonists, primary screen, Fluo-8 calcium fluorescence, CHO RD-HGA16 cells; inhibition, % at 3 µM; antagonist; AID 624466, 2012; 360,000 compounds, 1.5% hits;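 active = inhibition above a per-plate cutoff, the mean inhibition of test compounds on that plate plus 3 SD, cut at about 49% in these data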;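 also: 0% = DMSO plus EC80 beta-PEA response and 100% = DMSO alone without agonist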
#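 System: RD-HGA16 CHO cells with stable hTAAR1 and Gα16 | Probe or stimulus: EC80 β-phenethylamine stimulus | Dosing: 3 µM, single point | Times: Dye loading 75 min at 37 °C, then 30 min room temperature | Measured by: Fluo-8 calcium-sensitive fluorescence | Read-out basis: % inhibition of agonist calcium response | Replicates: n of 1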
# OX1R antag-2 – antagonists of human orexin 1 receptor (OX1R); OX1R-expressing cells, FRET antagonist read-out; 330,000 compounds, 1.8% hits; inhibition, % at 6.6 µM; Orexin/Hypocretin receptor type 1 (Homo sapiens), O43613; in the data active = inhibition mostly above about 38%, no sharp cut-off; inactive = mostly below about 40%;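 also: 0% = agonist challenge alone and 100% = reference antagonist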
# TAAR1 agonist – human TAAR1 agonists, primary screen, Fluo-8 calcium fluorescence, CHO RD-HGA16 cells; AID 624467, 2012; 360,000 compounds, 0.99% hits; activation, % at 3 µM; Trace amine-associated receptor 1 (Homo sapiens), Q96RJ0; vehicle wells 0%, saturating PEA agonist 100%;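 active = activation above the mean activation of all test compounds in the run plus 3 SD, cut at about 38% in these data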
#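 Test system: RD-HGA16 (CHO) cells co-expressing Gα16 and hTAAR1 | Doses: Single dose, 3 µM | Schedule: 17-24 h seeding, 75 min 37 °C dye, 30 min RT | Evaluation: % activation from peak over basal fluorescence ratio, DMSO-to-PEA scaled | Technique: Kinetic Fluo-8 calcium fluorescence | Benchmarks: Low control DMSO, high control PEA (EC100)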
# TAAR1 ag conf – human TAAR1 agonists, retest of hits, confirmation, Fluo-8 calcium fluorescence, CHO RD-HGA16 cells. shares compounds with TAAR1 agonist. 2,400 compounds, 82% hits. AID 651783, 2012. activation, % at 3 µM. scaled: DMSO 0%, maximal phenethylamine 100%;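 active = activation above a cutoff set at the run's mean compound activation plus 3 SD, cut at about 39% in these data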
# Ga16 nonsel ag – nonselective calcium mobilization agonists, CHO-Ga16 cells, counter-screen for hTAAR1 agonist project, cell-based, fluorescence, CHO-Ga16 parental line | shares compounds with TAAR1 agonist | Fluo-8 calcium fluorescence; normalized to maximal ATP response, DMSO zero | activation, % at 3 µM | 2,400 compounds, 50% hits | AID 651787, 2012;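 active = activation above the run cutoff, the mean activation over all tested wells plus 3 SD, cut at about 12% in these data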;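 also: 0% = DMSO wells and 100% = maximal ATP response on the peak over basal ratio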
# TAAR1 desens – TAAR1 desensitization by agonist hits, confirmation, counter-screen for TAAR1 agonist project, cell-based, fluorescence, tachyphylaxis. shares compounds with TAAR1 agonist. CHO RD-HGA16 hTAAR1, Fluo-8 calcium, beta-PEA response inhibition. inhibition, % at 3 µM. 2,400 compounds, 46% hits. AID 651951, 2012;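 active = inhibition above the run cutoff, the mean inhibition of all test compounds plus 3 SD, cut at about 49% in these data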;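 also: beta-PEA stimulus applied at its EC80; loss of beta-PEA calcium signal after compound pretreatment read as receptor desensitization; 0% = DMSO with beta-PEA at EC80 and 100% = DMSO alone without agonist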
# Ga16 antag count – inhibition of ATP-evoked calcium response in CHO-Ga16 cells, counter-screen for TAAR1 agonist project, cell-based, fluorescence; shares compounds with TAAR1 agonist; CHO-Ga16 ATP-induced calcium, Fluo-8 fluorescence; inhibition, % at 3 µM; 2,400 compounds, 39% hits;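 active = inhibition above the plate's mean compound inhibition plus 3 SD, computed per plate, cut at about 22% in these data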;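 also: 0% = EC80 ATP with DMSO and 100% = DMSO wells without ATP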
# An asterisk follows results filed as active; · = not tested or not shown. A selection: hits, their analogues and other compounds. The true share with any hit is near 4.2%.
SMILES,CHO parental Ca,OX1R antag-1,GalR3 antagonist,TAAR1 antag,OX1R antag-2,TAAR1 agonist,TAAR1 ag conf,Ga16 nonsel ag,TAAR1 desens,Ga16 antag count
Cc1nnn(-c2nonc2N)c1C(=O)NNC(=O)c1ccc(Cl)c(Cl)c1,-14,-15,-5,9,5,55*,72*,6,21,8
CCCc1cc(=O)[nH]c(SCc2nc3ccccc3o2)n1,-16,-2,-6,-7,3,-4,·,·,·,·
Cn1c(=O)n(C)c2cc([N+](=O)[O-])c(N3CCN(S(C)(=O)=O)CC3)cc21,3,-8,-6,-6,59,2,·,·,·,·
COC(=O)c1ccc(SCC(=O)NC2CCCC2)c([N+](=O)[O-])c1,-22,-14,-11,13,47,16,·,·,·,·
C=CCNc1nc(-c2ccccc2)nc(-n2ccnc2)n1,-6,-25,-6,24,14,46*,-4,-1,0,11
c1ccc(-c2cnn3c(-c4ccccc4)c(-c4ccccc4)nc3n2)cc1,·,·,3,63*,·,77*,100*,121*,84*,82*
COc1ccc(CCNCC(O)COc2ccc(OC)cc2C(C)(C)C)cc1 (stereo not drawn),13,21,-13,33,3,66*,96*,14*,70*,16
CCCC(C(=O)Nc1ccc(S(=O)(=O)N2CCOCC2)cc1)c1ccccc1 (stereo not drawn),11,28,-6,57*,5,96*,86*,46*,69*,34*
O=C(CO/N=C/c1ccc(Cl)cc1Cl)NNC(=O)c1cccc(Cl)c1,3,-18,-5,-14,7,0,·,·,·,·
c1ccc2c(c1)CCCC2C1=NCCN1 (stereo not drawn),1,-3,-3,92*,0,91*,93*,0,97*,11
CC(C)(C)OC(=O)C[C@H]1C/C=C\C[C@H](CC(=O)N(CCO)Cc2ccccc2)C(=O)NCCOC1=O,-6,-5,-1,3,5,6,·,·,·,·
Cc1ccc(Cn2c(=N)c(C(=O)NCC3CCCO3)cc3c(=O)n4cccc(C)c4nc32)cc1 (stereo not drawn),-13,-23,0,-14,32,-2,·,·,·,·
O=C(O)CC(NC(=O)C1c2ccccc2Oc2ccccc21)c1ccc(OC2CCCC2)cc1 (stereo not drawn),-8,-4,0,-12,20,58*,83*,49*,12,0
COC(=O)C1=C(C)N(Cc2cccc(C(F)(F)F)c2)C(=NCC2CC2)NC1c1ccccc1C(F)(F)F (stereo not drawn),·,·,-8,15,·,9,·,·,·,·
Cc1ccc(S(=O)(=O)N2CCN(CCNC(=O)C(=O)NCc3ccccc3)CC2)cc1,-6,-20,-8,-14,14,-2,·,·,·,·
CC(=O)Nc1ccc(Sc2ncccc2C(=O)Nc2ccc(OC(F)(F)F)cc2)cn1,77*,88*,-6,104*,10,139*,143*,107*,104*,90*
CC[C@]12c3[nH]c4cc(CCC(=O)N(C)C)ccc4c3CCN1C(=O)[C@@H](CC(=O)NCCN1CCOCC1)C[C@@H]2C(=O)N1CCN(C(=O)C2CC2)CC1,-4,6,-6,-25,6,3,·,·,·,·
O=C(Nc1ccccc1)Nc1ccc(NC(=O)c2ccccc2O)cc1,15,-11,-8,81*,0,70*,101*,13*,97*,30*
COc1ccc(CNC(=O)c2cccnc2Sc2ccc(Cl)cc2)cc1,-6,-18,·,·,6,·,·,·,·,·
CCCCc1ccc(Nc2ncnc3nc[nH]c23)cc1,6,-10,-2,-41,13,-1,·,·,·,·
CC(=O)Nc1ccc2c(c1)Cc1cc(N3C(=O)C=CC3=O)ccc1-2,·,·,0,52*,·,59*,34,29*,48,54*
CCOc1cc(C2C(C(=O)N3CCCCC3)=C(C)NC3=C2C(=O)CC(C)(C)C3)ccc1O (stereo not drawn),-15,-16,-3,18,9,2,·,·,·,·
CCc1c(C)nc2nc(SCc3ccccc3Cl)[nH]n2c1=O,18,-10,-2,-27,26,2,·,·,·,·
COc1ccccc1NC(=S)NC(=O)Cc1ccc(Cl)cc1,24,10,-9,107*,5,125*,126*,89*,101*,73*
COc1ccc(-c2cc3nc(-c4ccccc4)cc(N4CCN(C(=O)c5ccoc5)CC4)n3n2)cc1,·,·,-6,48,·,3,·,·,·,·
SMILES,CHO parental Ca,OX1R antag-1,GalR3 antagonist,TAAR1 antag,OX1R antag-2,TAAR1 agonist,TAAR1 ag conf,Ga16 nonsel ag,TAAR1 desens,Ga16 antag count
O=c1c2ccccc2oc2cc(C#Cc3ccccn3)ccc12,-2,-8,-6,2,13,9,·,·,·,·
CC1=C(C(=O)OCc2ccccc2)C(c2ccc(-c3ccccc3)cc2)NC(=O)N1CCCCCC(=O)O (stereo not drawn),-19,-8,0,92*,13,95*,-1,9,14,29*
CCCCCCCCCCOC(=O)Cn1c(COc2ccccc2OC)[n+](C)c2ccccc21,84*,77*,4,90*,32,66*,79*,91*,94*,100*
CCOC(=O)c1cnn(-c2nc(SC)nc3sc4c(c23)CCCC4)c1N,-3,26,-2,84*,12,85*,13,15*,31,40*
CCc1ccc(Nc2cc(=O)n(C3CCCCC3)c(=O)[nH]2)cc1,-8,8,-6,44,-2,79*,108*,50*,81*,32*
O=[N+]([O-])c1ccc2nc(SCc3ccccc3Cl)sc2c1,-14,-17,·,·,19,·,·,·,·,·
Cc1cnc(NC(=O)CCCSc2nc3ccccc3s2)s1,-1,-19,-3,61*,15,53*,9,2,2,4
